Measurements as given in ChEMBL document CHEMBL5724801, “EUbOPEN Chemogenomics Library - Multiplex” (2024).
Values joined by “and” are separate entries in the source; they are usually repeats but may differ in a detail not shown here. Identical values can stand only once.

Test system: HEK-293T
Experiment: Multiplex assay against HEK293T
Assay type: toxicity, cell-based
Conditions: human
Procedure, shortened: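 Four dyes were applied at seeding to live cells: Hoechst33342, BioTracker Green Microtubule Cytoskeleton Dye, MitoTracker Red and Annexin V Alexa Fluor 680. Imaging after compound addition used a CQ1 microscope at 37°C and 5% CO2. CellPathfinder machine-learning gating then sorted cells into Hoechst high-intensity objects or normal cells, normal cells into healthy, pyknosed or fragmented nuclei, and pyknosed cells into mitotic or apoptotic, with tubulin, mitochondrial-mass and membrane-permeability phenotypes given as per cents of healthy-nucleus cells.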

[1] = 12 h, 1 µM, compound concentration 1 uM
[2] = 12 h, 10 µM, compound concentration 10 uM
[3] = 24 h, 1 µM, compound concentration 1 uM
[4] = 24 h, 10 µM, compound concentration 10 uM
[5] = 48 h, 1 µM, compound concentration 1 uM
[6] = 48 h, 10 µM, compound concentration 10 uM

Cc1ccc(/C(=C\CN2CCCC2)c2ccccn2)cc1 [TRIPROLIDINE]
Population Apoptotic (%) [1]: 34% and 50%
Population Fragmented Nuclei (%) [1]: 6% and 3%
Population Healthy Nuclei (%) [1]: 83% and 84%
Population Hoechst High Intensity Objects (%) [1]: 7% and 5%
Population Membrane Permeable-Phenotype (%) [1]: 0%
Population Mitochondria Different-Phenotype (%) [1]: 45% and 55%
Population Mitotic Cells (%) [1]: 65% and 50%
Population Normal (%) [1]: 92% and 94%
Population Pyknosed Nuclei (%) [1]: 9% and 11%
Population Tubulin-Different-Phenotype (%) [1]: 24% and 17%
Total Cell Count [1]: 424 and 446
Population Apoptotic (%) [2]: 44%
Population Fragmented Nuclei (%) [2]: 10% and 6%
Population Healthy Nuclei (%) [2]: 72% and 77%
Population Hoechst High Intensity Objects (%) [2]: 15% and 8%
Population Membrane Permeable-Phenotype (%) [2]: 0%
Population Mitochondria Different-Phenotype (%) [2]: 67% and 74%
Population Mitotic Cells (%) [2]: 56%
Population Normal (%) [2]: 84% and 91%
Population Pyknosed Nuclei (%) [2]: 16% and 15%
Population Tubulin-Different-Phenotype (%) [2]: 53% and 45%
Total Cell Count [2]: 368 and 344
Population Apoptotic (%) [3]: 30%
Population Fragmented Nuclei (%) [3]: 10% and 9%
Population Healthy Nuclei (%) [3]: 78% and 82%
Population Hoechst High Intensity Objects (%) [3]: 3% and 7%
Population Membrane Permeable-Phenotype (%) [3]: 0%
Population Mitochondria Different-Phenotype (%) [3]: 27% and 34%
Population Mitotic Cells (%) [3]: 70% and 69%
Population Normal (%) [3]: 96% and 92%
Population Pyknosed Nuclei (%) [3]: 10% and 7%
Population Tubulin-Different-Phenotype (%) [3]: 18% and 9%
Total Cell Count [3]: 574 and 541
Population Apoptotic (%) [4]: 36% and 27%
Population Fragmented Nuclei (%) [4]: 8% and 9%
Population Healthy Nuclei (%) [4]: 78% and 80%
Population Hoechst High Intensity Objects (%) [4]: 9% and 4%
Population Membrane Permeable-Phenotype (%) [4]: 0%
Population Mitochondria Different-Phenotype (%) [4]: 55% and 54%
Population Mitotic Cells (%) [4]: 63% and 72%
Population Normal (%) [4]: 90% and 95%
Population Pyknosed Nuclei (%) [4]: 13% and 10%
Population Tubulin-Different-Phenotype (%) [4]: 43% and 26%
Total Cell Count [4]: 490 and 464
Population Apoptotic (%) [5]: 16% and 37%
Population Fragmented Nuclei (%) [5]: 14% and 10%
Population Healthy Nuclei (%) [5]: 79% and 84%
Population Hoechst High Intensity Objects (%) [5]: 1% and 3%
Population Membrane Permeable-Phenotype (%) [5]: 2% and 1%
Population Mitochondria Different-Phenotype (%) [5]: 17% and 13%
Population Mitotic Cells (%) [5]: 83% and 62%
Population Normal (%) [5]: 98% and 96%
Population Pyknosed Nuclei (%) [5]: 6% and 4%
Population Tubulin-Different-Phenotype (%) [5]: 11% and 6%
Total Cell Count [5]: 950 and 837
Population Apoptotic (%) [6]: 43% and 33%
Population Fragmented Nuclei (%) [6]: 16% and 13%
Population Healthy Nuclei (%) [6]: 74% and 78%
Population Hoechst High Intensity Objects (%) [6]: 6% and 4%
Population Membrane Permeable-Phenotype (%) [6]: 0% and 1%
Population Mitochondria Different-Phenotype (%) [6]: 46% and 43%
Population Mitotic Cells (%) [6]: 56% and 66%
Population Normal (%) [6]: 93% and 95%
Population Pyknosed Nuclei (%) [6]: 9% and 7%
Population Tubulin-Different-Phenotype (%) [6]: 29% and 25%
Total Cell Count [6]: 674 and 644

CC(C)(C)c1cc(C(C)(C)C)c(NC(=O)c2c[nH]c3ccccc3c2=O)cc1O [IVACAFTOR]
Population Apoptotic (%) [1]: 10.06% and 8.26%
Population Fragmented Nuclei (%) [1]: 0% and 2.11%
Population Healthy Nuclei (%) [1]: 51.67% and 21.13%
Population Hoechst High Intensity Objects (%) [1]: 0.3% and 0%
Population Membrane Permeable-Phenotype (%) [1]: 0.59% and 0%
Population Mitochondria Different-Phenotype (%) [1]: 31.76% and 13.33%
Population Mitotic Cells (%) [1]: 89.94% and 91.74%
Population Normal (%) [1]: 99.7% and 100%
Population Pyknosed Nuclei (%) [1]: 48.33% and 76.76%
Total Cell Count [1]: 330 and 142
Population Apoptotic (%) [2]: 31.3% and 21.05%
Population Fragmented Nuclei (%) [2]: 2.9% and 1.94%
Population Hoechst High Intensity Objects (%) [2]: 0.72% and 0%
Population Membrane Permeable-Phenotype (%) [2]: 0%
Population Mitochondria Different-Phenotype (%) [2]: 27.01% and 57.89%
Population Mitotic Cells (%) [2]: 68.7% and 78.95%
Population Normal (%) [2]: 99.28% and 100%
Population Pyknosed Nuclei (%) [2]: 47.46% and 85.81%
Total Cell Count [2]: 278 and 155
Population Apoptotic (%) [3]: 15.6% and 17.89%
Population Fragmented Nuclei (%) [3]: 0.58% and 1.37%
Population Healthy Nuclei (%) [3]: 78.42% and 33.56%
Population Hoechst High Intensity Objects (%) [3]: 0%
Population Membrane Permeable-Phenotype (%) [3]: 0.49% and 2.04%
Population Mitochondria Different-Phenotype (%) [3]: 13.02% and 8.16%
Population Mitotic Cells (%) [3]: 84.4% and 82.11%
Population Normal (%) [3]: 100%
Population Tubulin-Different-Phenotype (%) [3]: 7.13% and 10.2%
Population Apoptotic (%) [4]: 52.29% and 35.25%
Population Fragmented Nuclei (%) [4]: 2.77% and 2.63%
Population Hoechst High Intensity Objects (%) [4]: 0.82% and 0%
Population Membrane Permeable-Phenotype (%) [4]: 0% and 3.85%
Population Mitotic Cells (%) [4]: 47.71% and 64.75%
Population Normal (%) [4]: 99.18% and 100%
Population Pyknosed Nuclei (%) [4]: 30.19% and 80.26%
Population Tubulin-Different-Phenotype (%) [4]: 10.74% and 7.69%
Total Cell Count [4]: 364 and 152
Population Apoptotic (%) [5]: 8.49% and 16.88%
Population Fragmented Nuclei (%) [5]: 2.06% and 0.56%
Population Healthy Nuclei (%) [5]: 89.56% and 55.93%
Population Hoechst High Intensity Objects (%) [5]: 0.24% and 0.56%
Population Membrane Permeable-Phenotype (%) [5]: 3.45% and 1.01%
Population Mitotic Cells (%) [5]: 91.51% and 83.12%
Population Normal (%) [5]: 99.76% and 99.44%
Population Apoptotic (%) [6]: 17.35% and 40.23%
Population Fragmented Nuclei (%) [6]: 2.23% and 4%
Population Healthy Nuclei (%) [6]: 84.89% and 46.29%
Population Hoechst High Intensity Objects (%) [6]: 0.13% and 1.69%
Population Membrane Permeable-Phenotype (%) [6]: 2.48% and 1.23%
Population Mitochondria Different-Phenotype (%) [6]: 34.21% and 56.79%
Population Mitotic Cells (%) [6]: 82.65% and 59.77%
Population Normal (%) [6]: 99.87% and 98.31%
